Results as given in ChEMBL document CHEMBL1144027, “Synthesis and antimycobacterial evaluation of newer 1-cyclopropyl-1,4-dihydro-6-fluoro-7-(substituted secondary amino)-8-methoxy-5-(sub)-4-oxoquinoline-3-carboxylic acids” (Bioorg Med Chem, 2008).
Values after ≈ are worked out from the molar mass of the structure shown.

Assays:
[1] = tested on: Mycolicibacterium smegmatis; assay: Antimycobacterial activity against Mycobacterium smegmatis MC2 by agar dilution method; format: functional
Summary of the method: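 Agar dilution in Middlebrook 7H11 agar with OADC, run along NCCLS-recommended lines; M. smegmatis ATCC 14468 (MC2); MIC determined in duplicate.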

[2] = tested on: Mycobacterium tuberculosis; assay: Antimycobacterial activity against Mycobacterium tuberculosis H37Rv by agar dilution method; format: functional
Summary of the method: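 Agar dilution MIC on Middlebrook 7H11 agar with OADC, following the NCCLS-recommended approach, run in duplicate. The MDR clinical isolate was resistant to isoniazid, rifampicin, ethambutol and ofloxacin.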

[3] = tested on: Vero; assay: Cytotoxicity against african green monkey Vero cells after 72 hrs by MTT assay; format: cell-based; conditions: Chlorocebus sabaeus
Summary of the method: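 Mammalian Vero cells exposed to compounds at 62.5 µg/ml for 72 h; viability read by cellular conversion of MTT to formazan (Cell Titer 96 non-radioactive proliferation assay).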

[4] = biological target: DNA gyrase subunit B (Mycobacterium smegmatis (strain ATCC 700084 / mc(2)155), UniProt A0QNE0); assay: Inhibition of Mycobacterium smegmatis MC2 DNA gyrase GyrB ATPase supercoiling activity; design: species or system Mycolicibacterium smegmatis
Summary of the method: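 Gyrase purified from M. smegmatis MC2 cells; compounds in DMSO pre-incubated with enzyme, then 400 ng relaxed pUC18 added in 35 mM Tris-HCl pH 7.5, 5 mM MgCl2, 25 mM K glutamate, 2 mM spermidine, 2 mM ATP, BSA, tRNA, 5% glycerol; 30 min; heat-stopped 65 °C 15 min; agarose gel, ethidium bromide staining; ciprofloxacin 10 µg/ml and 5% DMSO controls.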

[5] = tested on: Mus musculus; assay: Phototoxicity in Swiss albino mouse assessed as ear thickness at 140 mg/kg, po after 4 hrs of irradiation; format: organism-based; design: dose 140 mg/kg, route oral; conditions: in vivo
Summary of the method: (§1)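 Female Swiss albino mice (~2 months, 20-25 g), fasted ≥18 h, single 140 mg/kg oral gavage dose; groups of 6 (compound, lomefloxacin HCl 140 mg/kg, 0.5% carboxymethylcellulose vehicle 10 ml/kg); UV irradiation 4 h (~18 J/cm²) right after dosing; both ears scored for erythema, oedema, thickness pre-dose, at end of irradiation, and ~24-96 h; thickness given as mean of both ears ± SEM.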

[6] = tested on: Mus musculus; assay: Phototoxicity in Swiss albino mouse assessed as ear thickness at 140 mg/kg, po after 24 hrs of irradiation; format: organism-based; design: dose 140 mg/kg, route oral; conditions: in vivo; summary of the method: as §1
[7] = tested on: Mus musculus; assay: Phototoxicity in Swiss albino mouse assessed as ear thickness at 140 mg/kg, po after 48 hrs of irradiation; format: organism-based; design: dose 140 mg/kg, route oral; conditions: in vivo; summary of the method: as §1
[8] = tested on: Mus musculus; assay: Phototoxicity in Swiss albino mouse assessed as ear thickness at 140 mg/kg, po after 72 hrs of irradiation; format: organism-based; design: dose 140 mg/kg, route oral; conditions: in vivo; summary of the method: as §1
[9] = tested on: Mus musculus; assay: Phototoxicity in Swiss albino mouse assessed as ear thickness at 140 mg/kg, po after 96 hrs of irradiation; format: organism-based; design: dose 140 mg/kg, route oral; conditions: in vivo; summary of the method: as §1
[10] = tested on: Mus musculus; assay: Phototoxicity in Swiss albino mouse assessed as erythema incidence at 140 mg/kg, po after 24 hrs of irradiation; format: organism-based; design: dose 140 mg/kg, route oral; conditions: in vivo; summary of the method: as §1
[11] = tested on: Mus musculus; assay: (§2) Phototoxicity in Swiss albino mouse assessed as erythema incidence at 140 mg/kg, po after 48 hrs of irradiation; format: organism-based; design: dose 140 mg/kg, route oral; conditions: in vivo; summary of the method: as §1
[12] = tested on: Mus musculus; assay: as §2; format: organism-based; design: dose 140 mg/kg, route oral; conditions: in vivo; summary of the method: as §1; remark: listed apart in the source
[13] = tested on: Mus musculus; assay: Phototoxicity in Swiss albino mouse assessed as erythema incidence at 140 mg/kg, po after 96 hrs of irradiation; format: organism-based; design: dose 140 mg/kg, route oral; conditions: in vivo; summary of the method: as §1
[14] = tested on: Mus musculus; assay: Phototoxicity in Swiss albino mouse assessed as erythema incidence at 140 mg/kg, po after 4 hrs of irradiation; format: organism-based; design: dose 140 mg/kg, route oral; conditions: in vivo; summary of the method: as §1
[15] = tested on: Mycobacterium tuberculosis; assay: Antimycobacterial activity against Mycobacterium tuberculosis ATCC 35801 infected in CD1 mouse assessed as bacterial load in lungs at 50 mg/kg, ip after 10 days; format: functional; conditions: route intraperitoneal
Summary of the method: (§3)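 Female CD-1 mice, 6 weeks old, six per group, infected IV via caudal vein with ~10⁷ viable organisms. Intraperitoneal treatment started 10 days after inoculation and ran 10 days. At 35 days post-infection, spleens and right lungs were homogenised and serially 10-fold diluted onto 7H10 agar, incubated 4 weeks at 37 °C in ambient air. CFU compared with vehicle-treated controls.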

[16] = tested on: Mycobacterium tuberculosis; assay: Antimycobacterial activity against Mycobacterium tuberculosis ATCC 35801 infected in CD1 mouse assessed as bacterial load in spleen at 50 mg/kg, ip after 10 days; format: functional; conditions: route intraperitoneal; summary of the method: as §3
[17] = tested on: Mycobacterium tuberculosis; assay: Antimycobacterial activity against Mycobacterium tuberculosis ATCC 35801 infected in CD1 mouse assessed as bacterial load in lungs at 25 mg/kg, ip after 10 days; format: functional; conditions: route intraperitoneal; summary of the method: as §3
[18] = tested on: Mycobacterium tuberculosis; assay: Antimycobacterial activity against Mycobacterium tuberculosis ATCC 35801 infected in CD1 mouse assessed as bacterial load in spleen at 25 mg/kg, ip after 10 days; format: functional; conditions: route intraperitoneal; summary of the method: as §3

Sequence of DNA gyrase subunit B (Mycobacterium smegmatis (strain ATCC 700084 / mc(2)155), UniProt A0QNE0) (A0QNE0 whole entry): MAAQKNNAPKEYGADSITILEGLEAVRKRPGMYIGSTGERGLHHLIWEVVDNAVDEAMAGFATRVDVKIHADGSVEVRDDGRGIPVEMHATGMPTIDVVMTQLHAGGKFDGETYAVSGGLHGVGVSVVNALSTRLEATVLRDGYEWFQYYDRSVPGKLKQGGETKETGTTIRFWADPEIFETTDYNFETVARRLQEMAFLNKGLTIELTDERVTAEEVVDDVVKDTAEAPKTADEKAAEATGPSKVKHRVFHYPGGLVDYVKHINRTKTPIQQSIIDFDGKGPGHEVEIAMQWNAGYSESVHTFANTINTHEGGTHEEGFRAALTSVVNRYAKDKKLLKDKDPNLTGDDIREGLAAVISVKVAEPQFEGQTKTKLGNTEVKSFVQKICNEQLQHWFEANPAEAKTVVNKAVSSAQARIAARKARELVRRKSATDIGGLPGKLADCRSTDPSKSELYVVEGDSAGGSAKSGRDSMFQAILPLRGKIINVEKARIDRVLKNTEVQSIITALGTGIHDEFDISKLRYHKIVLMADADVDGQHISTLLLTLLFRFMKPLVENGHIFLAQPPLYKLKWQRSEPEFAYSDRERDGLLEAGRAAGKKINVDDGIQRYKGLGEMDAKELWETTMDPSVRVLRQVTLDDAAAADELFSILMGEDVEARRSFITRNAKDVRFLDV

Row | Structure (SMILES) | MIC [1] [µM] | MIC [2] [µM] | IC50 [3] [µM] | further results
1 | COc1c(N2CCC(O)(c3ccc(Cl)cc3)CC2)c(F)cc2c(=O)c(C(=O)O)cn(C3CC3)c12 | 12.8 (≈ 6.25 µg/mL) | 6.43 (≈ 3.13 µg/mL) |  | 
2 | COc1c(N2CCSCC2)c(F)cc2c(=O)c(C(=O)O)cn(C3CC3)c12 | 4.12 (≈ 1.56 µg/mL) | 2.06 (≈ 0.78 µg/mL) | 165 | 
3 | COc1c(N2CC(C)OC(C)C2)c(F)cc2c(=O)c(C(=O)O)cn(C3CC3)c12 (centres undefined) | 16 (≈ 6.25 µg/mL) | 3.99 (≈ 1.56 µg/mL) | 160 | 
4 | COc1c(N2CCN(C(=O)C3COc4ccccc4O3)CC2)c(F)c([N+](=O)[O-])c2c(=O)c(C(=O)O)cn(C3CC3)c12 (centres undefined) | 2.74 (≈ 1.56 µg/mL) | 1.37 (≈ 0.779 µg/mL) | 110 | IC50 [4]: > 87.9 µM
5 | COc1c(N2CCN(C)C(c3ccccc3)C2)c(F)cc2c(=O)c(C(=O)O)cn(C3CC3)c12 (centres undefined) | 27.7 (≈ 12.5 µg/mL) | 13.8 (≈ 6.25 µg/mL) |  | 
6 | COc1c(N2CCc3ccccc3C2C(=O)NC(C)(C)C)c(F)cc2c(=O)c(C(=O)O)cn(C3CC3)c12 (centres undefined) | 49.3 (≈ 25 µg/mL) | 12.3 (≈ 6.25 µg/mL) |  | 
7 | COc1c(N2COCC2(C)C)c(F)c([N+](=O)[O-])c2c(=O)c(C(=O)O)cn(C3CC3)c12 | 3.7 (≈ 1.56 µg/mL) | 1.85 (≈ 0.78 µg/mL) | 148 | 
8 | COc1c(N2COCC2(C)C)c(F)cc2c(=O)c(C(=O)O)cn(C3CC3)c12 | 16.6 (≈ 6.25 µg/mL) | 4.14 (≈ 1.56 µg/mL) | 166 | 
9 | COc1c(N2CCC(N3CCCCC3)CC2)c(F)cc2c(=O)c(C(=O)O)cn(C3CC3)c12 | 14.1 (≈ 6.25 µg/mL) | 7.06 (≈ 3.13 µg/mL) |  | 
10 | COc1c(N2CC(C)OC(C)C2)c(F)c([N+](=O)[O-])c2c(=O)c(C(=O)O)cn(C3CC3)c12 (centres undefined) | 1.79 (≈ 0.779 µg/mL) | 0.89 (≈ 0.388 µg/mL) | 144 | IC50 [4]: 115 µM; Activity [5]: 0.29 mm; Activity [6]: 0.35 mm; Activity [7]: 0.36 mm; Activity [8]: 0.34 mm; Activity [9]: 0.33 mm; Activity [10]: Non-toxic; Activity [11]: Non-toxic; Activity [12]: Non-toxic; Activity [13]: Non-toxic
11 | COc1c(N2CCC(N3CCCCC3)CC2)c(F)c([N+](=O)[O-])c2c(=O)c(C(=O)O)cn(C3CC3)c12 | 12.8 (≈ 6.25 µg/mL) | 6.41 (≈ 3.13 µg/mL) |  | 
12 | COc1c(N2CCC3(CC2)OCCO3)c(F)c([N+](=O)[O-])c2c(=O)c(C(=O)O)cn(C3CC3)c12 | 6.75 (≈ 3.13 µg/mL) | 0.84 (≈ 0.389 µg/mL) | 135 | 
13 | COc1c(N2CCSCC2)c(F)c([N+](=O)[O-])c2c(=O)c(C(=O)O)cn(C3CC3)c12 | 3.68 (≈ 1.56 µg/mL) | 1.84 (≈ 0.779 µg/mL) | 148 | IC50 [4]: > 118 µM
14 | COc1c(N2CCn3cc(C(=O)O)nc3C2)c(F)cc2c(=O)c(C(=O)O)cn(C3CC3)c12 | 7.08 (≈ 3.13 µg/mL) | 3.53 (≈ 1.56 µg/mL) | 141 | 
15 | COc1c(N2CCN(Cc3ccc4c(c3)OCO4)CC2)c(F)c([N+](=O)[O-])c2c(=O)c(C(=O)O)cn(C3CC3)c12 | 1.44 (≈ 0.778 µg/mL) | 0.35 (≈ 0.189 µg/mL) | 116 | Activity [5]: 0.27 mm; Activity [6]: 0.28 mm; Activity [7]: 0.3 mm; Activity [8]: 0.33 mm; Activity [9]: 0.31 mm; Activity [14]: Non-toxic; Activity [10]: Non-toxic
16 | COc1c(N2CCNC(C)C2)c(F)cc2c(=O)c(C(=O)O)cn(C3CC3)c12 (centres undefined) [GATIFLOXACIN] | 2.08 (≈ 0.781 µg/mL) | 1.04 (≈ 0.39 µg/mL) | > 155 | Activity [15]: 6.02; Activity [16]: 6.92
17 | NNC(=O)c1ccncc1 [ISONIAZID] | 45.6 (≈ 6.25 µg/mL) | 0.36 (≈ 0.0494 µg/mL) | > 456 | Activity [17]: 5.86; Activity [18]: 4.71
18 | CCn1cc(C(=O)O)c(=O)c2cc(F)c(N3CCNC(C)C3)c(F)c21 (centres undefined) [LOMEFLOXACIN] |  |  |  | Activity [5]: 0.4 mm; Activity [6]: 0.48 mm; Activity [7]: 0.53 mm; Activity [8]: 0.64 mm; Activity [9]: 0.6 mm; Activity [14]: Toxic; Activity [10]: Toxic; Activity [11]: Toxic; Activity [12]: Toxic; Activity [13]: Toxic
